Hits are enriched below; roughly 2.8% of the tested compounds scored in any of these assays.
NPY-Y2 PAM-ag – human NPY-Y2 potentiation or agonism, primary screen. P49146. cells expressing NPY-Y2, potentiator/agonist read-out. activation, % at 3.6 µM. 220,000 compounds, 0.45% hits; in the data active = activation above about 27%;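 also: cells stimulated with NPY near EC25 plus isoproterenol at EC100; 0% = vehicle plus submaximal agonist and 100% = vehicle plus saturating agonist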
Target sequence (P49146 whole entry, looked up): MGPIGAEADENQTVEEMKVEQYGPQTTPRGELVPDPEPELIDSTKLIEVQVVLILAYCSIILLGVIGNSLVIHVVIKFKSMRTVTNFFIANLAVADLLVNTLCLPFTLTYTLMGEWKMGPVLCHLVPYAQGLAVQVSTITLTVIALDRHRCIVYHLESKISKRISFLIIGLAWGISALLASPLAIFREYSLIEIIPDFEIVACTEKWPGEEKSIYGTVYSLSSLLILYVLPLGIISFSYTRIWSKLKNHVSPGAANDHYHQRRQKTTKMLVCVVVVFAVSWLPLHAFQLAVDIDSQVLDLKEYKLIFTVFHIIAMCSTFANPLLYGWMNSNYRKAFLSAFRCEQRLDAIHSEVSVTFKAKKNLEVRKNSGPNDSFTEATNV
Measles CPE – protection of cells from measles virus. Measles virus-infected cells, CPE protection, absorbance. protection (pct of control), % at 4 µM. 140,000 compounds, 1.5% hits. AID 841; in the data active = protection mostly above about 24%, no sharp cut-off; inactive = mostly below about 26%
NPY1 pot ag – potentiates or activates human NPY-Y1 receptor; P25929; NPY-Y1 expressing cells, potentiator/agonist activation; activation, % at 3.6 µM; 220,000 compounds, 0.37% hits; AID 1304; in the data active = activation above about 33%, passing the limit was not always enough;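 also: cells stimulated with NPY at EC10 then isoproterenol at EC100; 0% = low agonist plus stimulus and 100% = saturating agonist plus stimulus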
MDM2 E3 inh – Mdm2 E3 ligase (human) inhibition; AID 1230; Q00987; 210,000 compounds, 0.11% hits; signal enhancement, % at 5 µM; cell-based MDM2 ubiquitination luciferase reporter, 2 h; 0 = plate control, 100 = twice control, blank-subtracted;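 active = signal enhancement of 30% or more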;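 also: luminescence tracks abundance of the self-degrading MDM2-luciferase fusion protein; higher signal means inhibition of MDM2 E3 ligase activity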
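Material: Stable MDM2–luciferase fusion reporter cells | Amount: 2000 cells seeded into each well | Dosing: One concentration, 5 µM, with 0.2% DMSO | Incubation: 4 h cell settling then 2 h compound exposure, 37 °C | Measured by: Luciferase luminescence | Read-out basis: % enhancement relative to plate controls after blank subtraction | Benchmarks: Control and blank well means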
NPY Y1 blocker – antagonists of human neuropeptide Y receptor Y1; HEK293-CNG Y1 cells, membrane potential fluorescence; NPY at EC95, then isoproterenol; inhibition, % at 3.6 µM; 200,000 compounds, 1% hits;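 active = inhibition above the campaign mean inhibition of all tested compounds plus 3 SD, cut at about 20% in these data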;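 also: 0% = DMSO wells given NPY plus isoproterenol and 100% = isoproterenol alone without NPY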
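Material: HEK293 cells with Y1 receptor plus CNG channel; times: compound incubation 1 h at room temperature, readout 45 min post-stimulation; signal: fluorescence, membrane potential probe; read-out basis: fluorescence ratio normalized to % inhibition between controls; benchmarks: full-block control isoproterenol-only wells, zero-block control NPY plus isoproterenol wells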
NPY Y2 blocker – NPY-Y2 (human) receptor antagonism; P49146; NPY-Y2 expressing cells, antagonist mode; inhibition, % at 2.7 µM; 140,000 compounds, 0.99% hits; AID 793; in the data active = inhibition above about 17%;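 also: 0% = vehicle with agonist challenge and 100% = reference antagonist with challenge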
NPY1 antag ctr – human NPY-Y1 antagonism in NPY-Y2 counter-screen. shares compounds with NPY Y2 blocker. cell-based NPY-Y1 antagonism counterscreen. inhibition, % at 3.6 µM. 710 compounds, 19% hits. AID 1256; in the data active = inhibition above about 20%;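 also: cells challenged with NPY then isoproterenol with cAMP sensed through a CNG channel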
NPY2 antag conf – human NPY-Y2 antagonism, confirmation; HEK293 NPY-Y2 CNG channel, membrane potential fluorescence; 710 compounds, 32% hits; inhibition, % at 2.8 µM; shares compounds with NPY Y2 blocker;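 active = mean inhibition of triplicate wells above the hit cutoff set in the primary screen, cut at about 17% in these data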;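 also: 0% = DMSO with NPY challenge and 100% = BIIE0246 high control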
Starred values were filed as active, the others as inactive; x = not tested or not shown.

SMILES	NPY-Y2 PAM-ag	Measles CPE	NPY1 pot ag	MDM2 E3 inh	NPY Y1 blocker	NPY Y2 blocker	NPY1 antag ctr	NPY2 antag conf
Cc1cc(C(=O)CSc2nnc(-c3cccs3)o2)c(C)n1-c1ccccc1	2	3	-9	-46	0	20*	16	12
O=C(CN(Cc1ccc2c(c1)OCO2)C(=O)CSc1nc2ccccc2o1)NC1CCCCC1	-17	1	-4	-2	13	17*	16	19*
COc1ccc(C2C(C(=O)c3ccco3)=C(O)C(=O)N2c2nnc(C)s2)cc1 (stereo unspecified)	7	x	2	-5	2	x	x	x
Cc1ccccc1CCN(C(=O)Cn1nnc2ccccc21)C(C(=O)NCC1CCCO1)c1nc2ccccc2n1C (stereo unspecified)	-4	5	-15	-16	-2	3	x	x
CCOC(=O)CC(NC(=O)C1c2ccccc2Oc2ccccc21)c1ccccc1Cl (stereo unspecified)	8	4	-21	-11	3	18*	12	7
Cc1ccc2[nH]c(=O)c(COC(=O)c3cccs3)cc2c1	-4	4	10	3	-3	4	x	x
CCOC(=O)C(NC(=O)N(C)C)(Nc1sc(C)c(CC)c1C#N)C(F)(F)F (stereo unspecified)	0	5	16	-9	3	2	x	x
COc1ccc(OCC(O)CN2CCN(c3ncccn3)CC2)cc1 (stereo unspecified)	10	5	-20	3	8	2	x	x
O=C(c1ccc2c(=O)n3c(nc2c1)CCCCC3)N1CCc2ccccc21	-42	x	-18	-6	x	x	x	x
Cc1cc([N+](=O)[O-])cc(C)c1OCC(=O)N/N=C/c1ccc(OC(=O)c2ccccc2Br)cc1	17	13	13	-8	1	0	x	x
Cc1ccc(OCc2ccc(C(=O)O)o2)c([N+](=O)[O-])c1	-3	4	-16	-16	5	2	x	x
CN1CCN(c2ccc(NC(=O)c3ccc(C#N)cc3F)cc2Cl)CC1	-2	x	12	-13	4	x	x	x
Fc1cccc(CSc2ccc(-c3ccc4c(c3)OCO4)nn2)c1	-8	16	-19	-16	12	19*	12	9
C=CCOC(=O)C1C(=O)CC(C)(O)C(C(=O)OCC=C)C1c1ccc(OCC)cc1 (stereo unspecified)	-32	1	-16	-9	14	22*	16	9
Cc1ccc(Nc2nc(N)nc(CSc3nc(C)cc(C)n3)n2)cc1	11	1	11	4	7	29*	1	3
Cc1cc([N+](=O)[O-])cc(C)c1OCC(=O)N/N=C/c1ccc(OC(=O)c2ccccc2)cc1	4	4	-4	-4	-2	20*	3	17
CCCOC(=O)COC(=O)c1ccccc1NC(=O)c1ccccc1	-11	5	-70	-4	15	23*	16	9
Cc1ccc(N(CC(=O)N/N=C/c2ccc(OC3CSC3)cc2)S(=O)(=O)c2ccccc2)cc1	-14	5	-8	-13	6	3	x	x
C/C(=N\O)c1ccc(N2C(=O)C3CC=C(Cl)CC3C2=O)cc1 (stereo unspecified)	-22	19	-5	x	13	23*	5	17
Cc1cc(NCCCn2ccnc2)n2nc(C)c(-c3ccccc3)c2n1	13	7	-8	-4	-4	3	x	x
CCOc1ccc(NC(=S)N2CCC(C(O)(c3ccccc3)c3ccccc3)CC2)cc1	-9	18	-4	11	2	54*	-2	94*
O=C(COC(=O)c1ccc(-c2ccccc2)cc1)Nc1ccccc1-c1ccccc1	3	2	3	8	-4	31*	15	19*
CC(=O)c1cc(CC=C(C)C)c(O)c(CC=C(C)C)c1O	-6	19	-13	-67	9	25*	9	15
Cc1ccc(Cl)cc1N1CCN(CC(O)COC(C)C)CC1 (stereo unspecified)	-13	x	2	-7	x	x	x	x
COc1cccc(CNCCc2c[nH]c3ccccc23)c1OCc1ccccc1	-15	6	-51	-20	50*	24*	x	x
SMILES	NPY-Y2 PAM-ag	Measles CPE	NPY1 pot ag	MDM2 E3 inh	NPY Y1 blocker	NPY Y2 blocker	NPY1 antag ctr	NPY2 antag conf
CC1=CC(C)(C)N(S(=O)(=O)c2ccc(C)cc2)c2ccc(C)cc21	-2	5	7	-6	8	21*	24*	20*
C=CCn1c(SCC(=O)N2CC(=O)Nc3ccccc32)nc2scc(-c3cccs3)c2c1=O	-4	81*	-3	-17	-2	3	x	x
N#CC(C#N)=C1C=CC=CN1/C(=C\c1ccco1)C(=O)c1ccc(Cl)cc1	-8	1	-1	-30	-1	18*	15	83*
O=c1cc(NCCCO)c2ccccc2o1	72*	8	110*	-11	10	1	x	x
CCOC(=O)/C(N=Nc1ccc(Cl)cc1)=C(/O)c1ccc([N+](=O)[O-])cc1	-7	17	5	-11	0	17*	-1	-1
Nc1nc(SCC(=O)NCCC(c2ccccc2)c2ccccc2)n[nH]1	-9	8	13	-19	10	-1	x	x
Cn1ccnc1SCC(=O)Nc1cccc(O)c1	13	2	-7	-5	7	18*	-3	-2
O=C(O)COc1ccccc1/C=N/NC(=O)CSc1nc2ccccc2n1Cc1ccccc1Cl	-4	x	-3	-3	x	x	x	x
O=C(COc1ncnc2ccccc12)c1ccc(Cl)cc1	2	x	-12	-2	-4	x	x	x
CCOc1ccc(NC(=O)c2ccc(-n3cccn3)nc2)cc1	4	x	4	-10	1	x	x	x
CCN(CC)C(=O)CSc1nc(-c2ccc(C)cc2)nc2c1COC(C)(C)C2	6	14	2	-20	7	20*	5	4
CC(=O)NC1=NN(C(C)=O)C(c2sccc2C)S1 (stereo unspecified)	3	13	0	-8	0	-3	x	x
CN1CCN(C(=S)c2cn(Cc3ccccc3F)c3ccccc23)CC1	6	x	-12	4	4	x	x	x
Clc1ccc(-c2nnn(Cc3nc4ccccc4s3)n2)cc1	-22	13	-38	0	11	18*	20	24*
CCOC(=O)C(C(C)C)C(N)Cc1ccc(F)cc1 (stereo unspecified)	18	x	-1	-2	7	x	x	x
O=C(COC(=O)c1c2c(nc3ccccc13)CCCCC2)NCc1ccc2c(c1)OCO2	-19	3	-21	5	17	25*	23*	14
CC(C)COP(=O)(OCC(C)C)C(Nc1ccccc1)c1ccc2c(c1)OCO2 (stereo unspecified)	13	21	-6	4	17	20*	11	6
Cc1ccc(CN2CCNC(=O)C2CC(=O)NCCCn2ncc3ccccc32)o1 (stereo unspecified)	0	x	-5	-11	-2	x	x	x
N=C1SCC(=O)N1c1ncc(Cc2cccc(Cl)c2)s1	-16	x	3	10	9	x	x	x
